According to ChEMBL document CHEMBL3616442, “Unconventional Knoevenagel-type indoles: Synthesis and cell-based studies for the identification of pro-apoptotic agents” (Eur J Med Chem, 2015):
Activity calls are given as the source filed them. No cut-off for these calls is given here.

Legend:
Nucleic Acid = assay: Induction of DNA intercalation of plasmid pQE30 DNA at 0.01 to 1 mM by electrophoretic mobility assay; assay type: nucleic-acid assay; details: Escherichia coli
Summary of the method: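 Compound dissolved in methanol and incubated with double-strand plasmid pQE-30 DNA for 10 min at 37 °C; gel loading buffer added and samples run on 0.7% agarose to separate closed circular and supercoiled forms.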

MCF7 [1] = assay: Induction of cell cycle arrest in human MCF7 cells assessed as accumulation at G2/M phase after 18 hrs by propidium iodide staining based flow cytometric analysis; assay type: functional
Summary of the method: (§1)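 Propidium iodide/RNase A flow cytometry of ethanol-fixed cells, 10,000 gated events at 488 nm; G2/M fraction measured after 18 h treatment (HL-60, MCF-7) or 24 h (K562); mean ± S.E.M. of three independent experiments.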

MT4 = assay: Antiproliferative activity against human MT4 cells after 96 hrs by MTT assay; assay type: functional, cell-based; details: MT4, 96 h
Summary of the method: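 Exponentially growing MT-4 cells (CD4+ human T-cells carrying integrated HTLV-1 genome), seeded at 1×10^5 cells/mL in RPMI-1640 with 10% FCS and antibiotics. Serial dilutions of compound (DMSO stock 100 mM, diluted in medium), 37 °C, 5% CO₂, 96 h. Viability read by MTT. 50% inhibition versus untreated controls by linear regression. Mean ± SD of three independent determinations.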

HL-60 [2] = assay: Induction of cell cycle arrest in human HL60 cells assessed as accumulation at G2/M phase after 18 hrs by propidium iodide staining based flow cytometric analysis; assay type: functional; summary of the method: as §1
K562 [3] = assay: Induction of apoptosis in human K562 cells by propidium iodide staining based flow cytometric analysis; assay type: functional
Summary of the method: (§2)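 After treatment, cells harvested, fixed in ice-cold 70% ethanol at 4 °C, stained 30 min at 37 °C in the dark with 100 µg/mL propidium iodide plus 10 µg/mL RNase A; 10,000 gated cells analysed at 488 nm with debris excluded; apoptosis followed over time; mean ± S.E.M. of three independent experiments run in triplicate.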

K562 [4] = assay: Antiproliferative activity against human K562 cells after 3 days incubation by alamar blue method; assay type: functional; details: for GI50: K562, 72 h
Summary of the method: (§3)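 HL-60 and K562 grown in RPMI 1640, MCF-7 in DMEM, each with 10% FCS, penicillin G and streptomycin. Seeded at 4x10⁴ (HL-60, K562) or 2x10⁴ (MCF-7) cells per well with serial compound dilutions, incubated 3 days at 37 °C. Alamar blue added for 3 h at 37 °C in the dark, fluorescence read at ex 544/em 590 nm. IC50 versus untreated controls by linear regression.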

MCF7 [5] = assay: Antiproliferative activity against human MCF7 cells after 3 days incubation by alamar blue method; assay type: functional; details: for GI50: MCF7, 72 h; summary of the method: as §3
Tubulin (Homo sapiens) = Tubulin (Homo sapiens) (UniProt P68371+Q9H4B7+P0DPH7+P68366+Q13509+Q71U36+P04350+Q3ZCM7+P07437+P68363+Q9BQE3+Q6PEY2+Q13885+Q9BVA1+Q9BUF5); assay: Induction of Tubulin depolymerization in human MCF7 cells by immunofluorescence analysis; assay type: cell-based
Summary of the method: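 MCF-7 cells grown and treated on chamber slides, fixed in ice-cold 100% methanol, washed in PBS with 0.1% Triton X-100, blocked 30 min in 5% BSA, then mouse anti-tubulin for 1 h and Alexa 488 secondary for 1 h; DNA counterstained with 0.2 μg/mL propidium iodide for 2 min. Paclitaxel and PBOX-15 served as tubulin controls.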

K562 [6] = assay: Induction of cell cycle arrest in human K562 cells assessed as accumulation at G2/M phase after 24 hrs by propidium iodide staining based flow cytometric analysis; assay type: functional; summary of the method: as §1
MCF7 [7] = assay: Induction of apoptosis in human MCF7 cells by propidium iodide staining based flow cytometric analysis; assay type: functional; summary of the method: as §2
HL-60 [8] = assay: Antiproliferative activity against human HL60 cells after 3 days incubation by alamar blue method; assay type: functional; details: for GI50: HL-60, 72 h; summary of the method: as §3
HL-60 [9] = assay: Induction of apoptosis in human HL60 cells by propidium iodide staining based flow cytometric analysis; assay type: functional; summary of the method: as §2
[10] = Cytotoxicity against human CRL7065 cells after 96 hrs by MTT assay; assay type: cell-based; details: CRL-7065, 96 h
Summary of the method: (§4)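 ATCC cell lines, mycoplasma-free by Hoechst staining. Haematological lines in RPMI-1640, solid-tumour and normal fibroblast lines in their own media, all with 10% FCS and antibiotics, at 37 °C in 5% CO₂. Compounds added as serial dilutions from a 100 mM DMSO stock diluted in medium. Viability by MTT after 96 h at 37 °C. Mean ± SD of three independent determinations.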

CCRF-SB = assay: Cytotoxicity against human CCRF-SB cells after 96 hrs by MTT assay; assay type: functional, cell-based; summary of the method: as §4
WIL2-NS = assay: Cytotoxicity against human WIL2-NS cells after 96 hrs by MTT assay; assay type: functional, cell-based; summary of the method: as §4
MRC5 = assay: Cytotoxicity against human MRC5 cells after 96 hrs by MTT assay; assay type: cell-based; details: MRC5, 96 h; summary of the method: as §4
SK-MEL-28 = assay: Cytotoxicity against human SK-MEL-28 cells after 96 hrs by MTT assay; assay type: functional, cell-based; details: SK-MEL-28, 96 h; summary of the method: as §4
DU-145 = assay: Cytotoxicity against human DU145 cells after 96 hrs by MTT assay; assay type: functional, cell-based; details: DU-145, 96 h; summary of the method: as §4
[11] = Cytotoxicity against human SKMES1 cells after 96 hrs by MTT assay; assay type: functional, cell-based; details: SK-MES-1, 96 h; summary of the method: as §4
MCF7 [12] = assay: Cytotoxicity against human MCF7 cells after 96 hrs by MTT assay; assay type: functional, cell-based; details: MCF7, 96 h; summary of the method: as §4
HepG2 = assay: Cytotoxicity against human HepG2 cells after 96 hrs by MTT assay; assay type: functional, cell-based; details: HepG2, 96 h; summary of the method: as §4
CCRF-CEM = assay: Cytotoxicity against human CCRF-CEM cells after 96 hrs by MTT assay; assay type: functional, cell-based; summary of the method: as §4

| GI50 (K562 [4]) [µM] | GI50 (MCF7 [5]) [µM] | Activity (Tubulin (Homo sapiens)) | GI50 (HL-60 [8]) [µM] | Structure (SMILES) | EC50 (MT4) [µM] | Activity (K562 [3]; TDE = time-dependent effect) | Activity (K562 [4]) | Activity (MCF7 [5]) | Activity (MCF7 [7]) [%] | Activity (MCF7 [7]; TDE = time-dependent effect) | Activity (HL-60 [8]) | Activity (HL-60 [9]; TDE = time-dependent effect) | also measured |
| --- | --- | --- | --- | --- | --- | --- | --- | --- | --- | --- | --- | --- | --- |
| > 10 | > 10 | Active | 1.32 | CS(=O)(=O)/C(C#N)=C/c1c(-c2ccccc2)[nH]c2ccccc12 | 0.3 | tde | Dose-dependent effect | Dose-dependent effect | 28.4 | tde | Dose-dependent effect | tde | Activity (Nucleic Acid): inactive; Activity (MCF7 [1]): 41.3%; Activity (HL-60 [2]): 39.7%; Activity (K562 [3]): 47.5%; Activity (K562 [6]): 46.8% |
| – | – | Active | – | CC(=O)OC1=C(c2cccc3ccccc23)Oc2cc3ccccc3cc2-n2cccc21 | – | – | – | – | – | – | – | – | – |
| > 10 | > 10 | – | 2.11 | N#C/C(=C\c1c(-c2ccccc2)[nH]c2ccccc12)C(=O)c1cccs1 | 0.4 | tde | Dose-dependent effect | Dose-dependent effect | 34.1 | tde | Dose-dependent effect | tde | EC50 [10]: 45 µM; EC50 (CCRF-SB): 0.6 µM; EC50 (WIL2-NS): 6.4 µM; EC50 (MRC5): 20 µM; EC50 (SK-MEL-28): 28 µM; EC50 (DU-145): 11 µM; EC50 [11]: 4 µM; EC50 (MCF7 [12]): 29 µM; EC50 (HepG2): 25 µM; EC50 (CCRF-CEM): 1.2 µM; Activity (HL-60 [9]): 61.3% |
